Usually MIC stands for the lowest concentration found to suppress growth.

Experiment [1] deals with Candida albicans. The experiment can be described thus: Alpha factor which describes the cooperativity of binding of 2 identical inhibitor molecules. In outline:
(§1)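 Microsomes from C. albicans ATCC 28367, 0.20 mg microsomal protein per assay; desmosterol as sterol substrate, SAM 25 μM; standard assay pH 7.5. Reversible inhibition patterns and constants fitted by Cleland COMP/NONCOMP, or otherwise by a parabolic competitive inhibition equation, which gives the alpha cooperativity factor for binding of two inhibitor molecules.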

Experiment [2] relates to Candida albicans. The experiment can be described thus: Compound was tested for the inhibition of delta24-sterol Methyl transferase. In outline: as §1
For experiment [3], the system named is Candida albicans. The experiment can be described thus: Inhibition type against delta 24-sterol Methyl transferase. The gist of the method: as §1
In experiment [4] the test system is Candida albicans. Briefly: In vitro Minimum inhibitory concentration was determined by microbroth dilution assay on Candida albicans. The experiment is classed as functional. The gist of the method: (§2)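 Microbroth dilution, 4×10^3 cells/mL (C. albicans B311; C. tropicalis and T. glabrata clinical isolates, pre-grown 18 h at 35 °C and washed) in YNB with asparagine and glucose, pH 5.5; 0.10–100 μg/mL drug, 1% DMSO final; 24 h at 35 °C, quadruplicate wells. MIC read visually as first concentration with marked growth reduction; geometric mean reported.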
On the technique in general: Broth dilution looks for growth in wells or tubes with falling amounts of substance.

Experiment [5] deals with Candida albicans. Briefly: In vitro Minimum lethal concentration was determined by microbroth dilution assay on Candida albicans. The experiment is classed as functional. The gist of the method: (§3)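 C. albicans strain B311; C. tropicalis and T. glabrata were clinical isolates. Yeasts were pregrown 18 h at 35 °C, 125 rpm, in the test medium, saline-washed three times and counted by hemocytometer. Assay medium was YNB with 0.15% asparagine and 2% glucose, pH 5.5. Final drug 0.10 to 100 μg/mL, 1% DMSO, 4×10^3 cells/mL, quadruplicate wells, 35 °C for 24 h. MLC = first concentration whose subculture (Sabouraud agar, 48 h, 35 °C) gave ≤50 CFU/mL; geometric mean reported.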

For experiment [6], the system named is Candida tropicalis. The experiment can be described thus: In vitro Minimum inhibitory concentration was determined by microbroth dilution assay on Candida tropicalis. The experiment is classed as functional. The gist of the method:
as §2

Experiment [7] has as its system Candida tropicalis. The experiment can be described thus: In vitro Minimum lethal concentration was determined by microbroth dilution assay on Candida tropicalis. The experiment is classed as functional. The gist of the method:
as §3

In experiment [8] the test system is Nakaseomyces glabratus. The experiment can be described thus: In vitro Minimum lethal concentration was determined by microbroth dilution assay on Torulopsis glabrata. The experiment is classed as functional. In outline: as §3
Experiment [9] has as its system Nakaseomyces glabratus. Briefly: In vitro Minimum inhibitory concentration was determined by microbroth dilution assay on Torulopsis glabrata. The experiment is classed as functional. In outline: as §2
For experiment [10], the system named is Candida albicans.
Experiment [11] concerns Candida albicans. The experiment can be described thus: Compound was tested for the inhibition of Delta 24-sterol-C-methyl-transferase. The gist of the method:
as §1

Values after ≈ are worked out from the molar mass of the structure shown.

For `CC(C)[S+](C)CC[C@@H](C)C1CC[C@@]2(C)C3=C(CC[C@]12C)[C@@]1(C)CC[C@H](O)C(C)(C)C1CC3` (some centres not stated), the Alpha c in the experiment with Candida albicans [1] came to 0.02. Also, the Kis in the experiment on Candida albicans [2] was 21 nM. In the experiment with Candida albicans [3], the Inhibition type entry was “Parabolic competitive”.
Turning to `CC(C)SCC[C@@H](C)C1CC[C@@]2(C)C3=C(CC[C@]12C)[C@@]1(C)CC[C@H](O)C(C)(C)C1CC3` (some centres not stated), the Kis in the experiment on Candida albicans [2] turned out to be 72000 nM. Moreover, the Inhibition type result with Candida albicans [3] is reported as “Competitive”.
`C[C@@H]1[C@H](O)[C@@H](C)/C=C/C=C/C=C/C=C/C=C/C=C/C=C/[C@H](O[C@@H]2O[C@H](C)[C@@H](O)[C@H](N)[C@@H]2O)C[C@@H]2O[C@](O)(C[C@@H](O)C[C@@H](O)[C@H](O)CC[C@@H](O)C[C@@H](O)CC(=O)O[C@H]1C)C[C@H](O)[C@H]2C(=O)O` [AMPHOTERICIN B]: the results for the MIC in the experiment on Candida albicans [4], against Candida tropicalis [6] and against Nakaseomyces glabratus [9] were 0.2 µg/mL (≈ 0.216 µM), 0.2 µg/mL (≈ 0.216 µM) and 0.1 µg/mL (≈ 0.108 µM), respectively. For the same compound, the figures for the MLC in the experiment with Candida albicans [5], with Candida tropicalis [7] and in the experiment with Nakaseomyces glabratus [8] were 0.8 µg/mL (≈ 0.866 µM), 0.4 µg/mL (≈ 0.433 µM) and 0.4 µg/mL (≈ 0.433 µM), respectively.
As for `C[C@H](CCc1ncc[nH]1)C1CC[C@@]2(C)C3=C(CC[C@]12C)[C@@]1(C)CC[C@H](O)C(C)(C)C1CC3` (some centres not stated), the MIC was 1.6 µg/mL (≈ 3.65 µM) with Candida albicans [4], greater than 100 µg/mL in the experiment with Candida tropicalis [6] and greater than 100 µg/mL in the experiment with Nakaseomyces glabratus [9]. Also, the MLC in the experiment on Candida albicans [5], in the experiment on Candida tropicalis [7] and in the experiment with Nakaseomyces glabratus [8] was greater than 100 µg/mL each time. Besides, the Kis in the experiment with Candida albicans [2] worked out at 11 nM. Besides, the Inhibition type result in the experiment with Candida albicans [3] is reported as “Noncompetitive”. This compound had a Kii in the experiment with Candida albicans [10] of 25 nM.
Take `CC(C)SCC[C@@H](C)C1CCC2C3CC=C4C[C@@H](O)CC[C@]4(C)C3CC[C@@]21C` (some centres not stated): the figures for the MIC in the experiment on Candida albicans [4], in the experiment on Candida tropicalis [6] and against Nakaseomyces glabratus [9] were 50 µg/mL (≈ 124 µM), greater than 100 µg/mL and greater than 100 µg/mL, respectively. The MLC in the experiment with Candida albicans [5], in the experiment with Candida tropicalis [7] and in the experiment with Nakaseomyces glabratus [8] was greater than 100 µg/mL throughout. Further, the Kis in the experiment on Candida albicans [11] came out at 1500 nM. The Inhibition type result in the experiment on Candida albicans [3] is “Competitive”.
In the case of `C[C@H](CCc1nccn1C)C1CC[C@@]2(C)C3=C(CC[C@]12C)[C@@]1(C)CC[C@H](O)C(C)(C)C1CC3` (some centres not stated), the MIC against Candida albicans [4] was 0.4 µg/mL (≈ 0.884 µM); in the experiment on Candida tropicalis [6], 12.5 µg/mL (≈ 27.6 µM); against Nakaseomyces glabratus [9], greater than 100 µg/mL. The MLC is greater than 100 µg/mL in the experiment with Candida albicans [5], 100 µg/mL (≈ 221 µM) in the experiment on Candida tropicalis [7] and greater than 100 µg/mL with Nakaseomyces glabratus [8]. In the experiment with Candida albicans [2], the Kis was found to be 5 nM. For the same compound, in the experiment on Candida albicans [3], the Inhibition type result is “Parabolic competitive”.
Consider `C[C@H](CCC(N)=[N+](C)C)C1CC[C@@]2(C)C3=C(CC[C@]12C)[C@@]1(C)CC[C@H](O)C(C)(C)C1CC3` (some centres not stated), for which, in the experiment with Candida albicans [2], the Kis is 6 nM. Further, the Inhibition type result with Candida albicans [3] is “Parabolic competitive”.
As to `CC(=O)N1CCN(c2ccc(OCC3COC(Cn4ccnc4)(c4ccc(Cl)cc4Cl)O3)cc2)CC1` (configuration not stated) [KETOCONAZOLE], the MIC turned out to be 0.1 µg/mL (≈ 0.188 µM) against Candida albicans [4], 1.6 µg/mL (≈ 3.01 µM) against Candida tropicalis [6] and 3.1 µg/mL (≈ 5.83 µM) in the experiment with Nakaseomyces glabratus [9]. In addition, the MLC in the experiment with Candida albicans [5] was determined as 12.5 µg/mL (≈ 23.5 µM); with Candida tropicalis [7], 6.3 µg/mL (≈ 11.9 µM); with Nakaseomyces glabratus [8] it was 12.5 pug ml-1.
For the compound `CC(C)[S+]([O-])CC[C@@H](C)C1CCC2C3CC=C4C[C@@H](O)CC[C@]4(C)C3CC[C@@]21C` (some centres not stated), in the experiment on Candida albicans [2], the Kis was determined as 20000 nM. Also, in the experiment with Candida albicans [3], the Inhibition type result is “Competitive”.
Take `CC(C)[S+](C)CC[C@@H](C)C1CCC2C3CC=C4C[C@@H](O)CC[C@]4(C)C3CC[C@@]21C.[I-]` (some centres not stated): the MIC with Candida albicans [4] worked out at 0.2 µg/mL; in the experiment on Candida tropicalis [6], 0.2 µg/mL; in the experiment on Nakaseomyces glabratus [9] it was 1.6 µg/mL. The MLC was found to be 50 µg/mL with Candida albicans [5], 6.3 µg/mL in the experiment on Candida tropicalis [7] and 50 µg/mL in the experiment with Nakaseomyces glabratus [8]. The compound further had a Kis in the experiment on Candida albicans [11] of 16 nM. The same compound returned an Alpha c in the experiment on Candida albicans [1] of 0.05. In addition, in the experiment on Candida albicans [3], the Inhibition type entry is on record as “Parabolic competitive”.
Take `C[C@H](CCC(=N)N)C1CC[C@@]2(C)C3=C(CC[C@]12C)[C@@]1(C)CC[C@H](O)C(C)(C)C1CC3.O=S(=O)(O)C(F)(F)F` (some centres not stated): the MIC worked out at 0.2 µg/mL against Candida albicans [4], 0.4 µg/mL against Candida tropicalis [6] and 3.1 µg/mL against Nakaseomyces glabratus [9]. Also, the results for the MLC in the experiment with Candida albicans [5], with Candida tropicalis [7] and in the experiment with Nakaseomyces glabratus [8] were 12.5 µg/mL, 12.5 µg/mL and 50 µg/mL, respectively. In the experiment with Candida albicans [11], the Kis amounted to 11 nM. In the experiment with Candida albicans [1], the Alpha c stood at 0.06. Besides, the Inhibition type result with Candida albicans [3] was “Parabolic competitive”.
For the compound `CC[S+](CC[C@@H](C)C1CCC2C3CC=C4C[C@@H](O)CC[C@]4(C)C3CC[C@@]21C)C(C)C.[I-]` (some centres not stated), the results for the MIC against Candida albicans [4], in the experiment with Candida tropicalis [6] and with Nakaseomyces glabratus [9] were 100 µg/mL, 100 µg/mL and greater than 100 µg/mL, respectively. The MLC in the experiment on Candida albicans [5], with Candida tropicalis [7] and in the experiment on Nakaseomyces glabratus [8] was greater than 100 µg/mL each time. For the same compound, the Kis in the experiment on Candida albicans [2] was 500 nM. For the same compound, the Inhibition type result in the experiment with Candida albicans [3] was “Parabolic competitive”.

Values taken from ChEMBL document CHEMBL1126006, “Synthesis, specificity, and antifungal activity of inhibitors of the Candida albicans delta 24-sterol methyltransferase” (J Med Chem, 1992).
